Laboratory results taken from ChEMBL document CHEMBL4393735, “Molecular modelling, synthesis, and biological evaluations of a 3,5-disubstituted isoxazole fatty acid analogue as a PPARα-selective agonist” (Bioorg Med Chem, 2019).
Values belong to the compound of their own block, whether it stands above or below them. Calls of active or inactive are those of the source.

Experiments:
[1] = target: T1, Peroxisome proliferator-activated receptor alpha (Mus musculus) (UniProt P23204); assay: Agonist activity at PPARalpha in C57BL/6N mouse primary hepatocytes assessed as activation of Cpt1a mRNA expression at 50 uM measured after 18 hrs by qRT-PCR analysis; format: cell-based
T1 sequence (whole entry): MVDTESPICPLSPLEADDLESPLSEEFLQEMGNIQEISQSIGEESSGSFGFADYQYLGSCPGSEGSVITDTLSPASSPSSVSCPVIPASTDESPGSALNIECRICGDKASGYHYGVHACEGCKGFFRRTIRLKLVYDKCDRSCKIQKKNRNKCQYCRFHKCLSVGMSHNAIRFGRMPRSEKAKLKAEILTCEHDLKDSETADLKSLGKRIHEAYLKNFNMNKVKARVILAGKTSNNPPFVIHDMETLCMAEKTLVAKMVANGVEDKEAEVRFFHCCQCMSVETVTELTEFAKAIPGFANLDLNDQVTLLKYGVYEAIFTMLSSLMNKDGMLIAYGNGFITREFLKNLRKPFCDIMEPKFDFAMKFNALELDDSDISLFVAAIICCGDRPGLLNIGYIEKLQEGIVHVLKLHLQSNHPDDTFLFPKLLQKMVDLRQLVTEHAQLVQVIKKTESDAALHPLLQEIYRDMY
Procedure, shortened: (§1)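 Treatment for 18 h at 50 μM (or 1 μM for the 1 μM agents), DMSO vehicle. Harvested for qPCR. mRNA normalized to TBP by the comparative threshold method, expressed relative to DMSO control. Two biological replicates run in duplicate, mean ± SEM. Primary hepatocytes came from male C57BL/6N mice aged 7–8 weeks, isolated by portal-vein perfusion and digestion, seeded on collagen I and used on day 2. HuH-7 cells were kept in DMEM with 10% FBS and ITS.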

[2] = target: T2, Peroxisome proliferator-activated receptor alpha (Homo sapiens) (UniProt Q07869); assay: Agonist activity at PPARalpha in human Huh7 cells assessed as PPARA mRNA expression at 50 uM measured after 18 hrs by qRT-PCR analysis; format: cell-based; procedure, shortened: as §1
T2 sequence (whole entry): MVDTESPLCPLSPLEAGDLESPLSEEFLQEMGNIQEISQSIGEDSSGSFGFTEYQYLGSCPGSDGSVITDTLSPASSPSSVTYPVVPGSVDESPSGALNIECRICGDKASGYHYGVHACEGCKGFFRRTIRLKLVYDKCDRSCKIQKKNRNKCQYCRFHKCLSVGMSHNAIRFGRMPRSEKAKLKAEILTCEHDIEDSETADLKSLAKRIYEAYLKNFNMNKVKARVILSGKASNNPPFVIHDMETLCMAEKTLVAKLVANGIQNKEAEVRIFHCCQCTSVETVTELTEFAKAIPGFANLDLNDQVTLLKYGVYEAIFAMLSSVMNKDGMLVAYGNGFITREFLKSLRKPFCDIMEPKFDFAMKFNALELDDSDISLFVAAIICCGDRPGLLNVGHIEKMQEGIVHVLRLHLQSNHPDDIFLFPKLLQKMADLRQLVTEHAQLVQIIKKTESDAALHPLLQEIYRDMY

[3] = target: T2, Peroxisome proliferator-activated receptor alpha (Homo sapiens); assay: Agonist activity at PPARalpha in human Huh7 cells assessed as activation of CPT1A mRNA expression at 50 uM measured after 18 hrs by qRT-PCR analysis; format: cell-based; procedure, shortened: as §1
[4] = target: T2, Peroxisome proliferator-activated receptor alpha (Homo sapiens); assay: Agonist activity at PPARalpha in human Huh7 cells assessed as SCD1 mRNA expression at 50 uM measured after 18 hrs by qRT-PCR analysis; format: cell-based; procedure, shortened: as §1
[5] = target: T2, Peroxisome proliferator-activated receptor alpha (Homo sapiens); assay: Agonist activity at PPARalpha in human Huh7 cells assessed as SREBF1 mRNA expression at 50 uM measured after 18 hrs by qRT-PCR analysis; format: cell-based; procedure, shortened: as §1
[6] = target: T1, Peroxisome proliferator-activated receptor alpha (Mus musculus); assay: Agonist activity at PPARalpha in C57BL/6N mouse primary hepatocytes assessed as SCD1 mRNA expression at 50 uM measured after 18 hrs by qRT-PCR analysis; format: cell-based; procedure, shortened: as §1
[7] = target: T1, Peroxisome proliferator-activated receptor alpha (Mus musculus); assay: Agonist activity at PPARalpha in C57BL/6N mouse primary hepatocytes assessed as SREBF1 mRNA expression at 50 uM measured after 18 hrs by qRT-PCR analysis; format: cell-based; procedure, shortened: as §1
[8] = test system: SGBS; assay: Upregulation of PPARgamma gene expression in human preadipocyte derived from Simpson-Golabi-Behmel syndrome (SGBS) patient at 25 uM measured for 12 days by qRT-PCR analysis; format: functional, cell-based
Procedure, shortened: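 SGBS cells grown 4 days in biotin/D-pantothenate medium, then differentiated without FBS (apo-transferrin, insulin, T3, hydrocortisol, IBMX, dexamethasone) with 25 μM compound or 0.1 % DMSO added from day 0. After 4 days, switched to maintenance medium without IBMX/dexamethasone, renewed day 8. qPCR on days 0, 4, 8, 12, normalized to TBP (comparative threshold) and to day 0. Minimum three biological replicates in duplicate, mean ± SEM.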

[9] = test system: SGBS; assay: Upregulation of CEBPA gene expression in human preadipocyte derived from Simpson-Golabi-Behmel syndrome (SGBS) patient at 25 uM measured for 12 days by qRT-PCR analysis; format: functional, cell-based
Procedure, shortened: (§2)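 SGBS cells were differentiated with serum-free induction medium containing 25 μM test agent, 2 μM rosiglitazone or 0.1% DMSO from day 0. IBMX and dexamethasone were removed on day 4 and medium was renewed on day 8. RNA was taken on days 0, 4, 8 and 12 for qPCR, normalized to TBP and to day 0. At least three biological replicates in duplicate, two-way ANOVA with Bonferroni.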

[10] = test system: SGBS; assay: Upregulation of ACSL1 gene expression in human preadipocyte derived from Simpson-Golabi-Behmel syndrome (SGBS) patient at 25 uM measured for 12 days by qRT-PCR analysis; format: functional, cell-based; procedure, shortened: as §2
[11] = test system: SGBS; assay: Upregulation of CD36 gene expression in human preadipocyte derived from Simpson-Golabi-Behmel syndrome (SGBS) patient at 25 uM measured for 12 days by qRT-PCR analysis; format: functional, cell-based; procedure, shortened: as §2
[12] = test system: SGBS; assay: Upregulation of FABP4 gene expression in human preadipocyte derived from Simpson-Golabi-Behmel syndrome (SGBS) patient at 25 uM measured for 12 days by qRT-PCR analysis; format: functional, cell-based; procedure, shortened: as §2
[13] = test system: SGBS; assay: Upregulation of PLIN1 gene expression in human preadipocyte derived from Simpson-Golabi-Behmel syndrome (SGBS) patient at 25 uM measured for 12 days by qRT-PCR analysis; format: functional, cell-based; procedure, shortened: as §2
[14] = test system: SGBS; assay: Upregulation of ADIPOQ gene expression in human preadipocyte derived from Simpson-Golabi-Behmel syndrome (SGBS) patient at 25 uM measured for 12 days by qRT-PCR analysis; format: functional, cell-based; procedure, shortened: as §2
[15] = test system: SGBS; assay: Upregulation of ANGPTL4 gene expression in human preadipocyte derived from Simpson-Golabi-Behmel syndrome (SGBS) patient at 25 uM measured for 12 days by qRT-PCR analysis; format: functional, cell-based; procedure, shortened: as §2
[16] = test system: SGBS; assay: Induction of adipocyte differentiation in human preadipocyte derived from Simpson-Golabi-Behmel syndrome (SGBS) patient assessed as lipid accumulation at 25 uM measured for 12 days by Oil red O staining based microscopic analysis; format: functional, cell-based
Procedure, shortened: (§3)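 Differentiation of SGBS preadipocytes was started in serum-free medium with transferrin, insulin, T3, hydrocortisol, IBMX and dexamethasone, plus 25 μM test agent, 2 μM rosiglitazone or 0.1% DMSO. On day 4 medium was switched to lack IBMX and dexamethasone, and it was renewed on day 8. Cells were fixed with 4% PFA and stained with 0.3% Oil Red O on days 0, 4, 8 and 12, then photographed.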

[17] = target: T1, Peroxisome proliferator-activated receptor alpha (Mus musculus); assay: Agonist activity at PPARalpha in C57BL/6N mouse primary hepatocytes assessed as activation of Scd1 mRNA expression at 1 uM measured after 18 hrs by qRT-PCR analysis; format: cell-based; procedure, shortened: as §1
[18] = test system: SGBS; assay: Induction of adipocyte differentiation in human preadipocyte derived from Simpson-Golabi-Behmel syndrome (SGBS) patient assessed as lipid accumulation at 2 uM measured for 12 days by Oil red O staining based microscopic analysis; format: functional, cell-based; procedure, shortened: as §3
[19] = target: T1, Peroxisome proliferator-activated receptor alpha (Mus musculus); assay: Agonist activity at PPARalpha in C57BL/6N mouse primary hepatocytes assessed as activation of PPARalpha mRNA expression at 1 uM measured after 18 hrs by qRT-PCR analysis; format: cell-based; procedure, shortened: as §1
[20] = test system: SGBS; assay: Upregulation of PPARgamma gene expression in human preadipocyte derived from Simpson-Golabi-Behmel syndrome (SGBS) patient at 2 uM measured for 12 days by qRT-PCR analysis; format: functional, cell-based; procedure, shortened: as §2
[21] = test system: SGBS; assay: Upregulation of CEBPA gene expression in human preadipocyte derived from Simpson-Golabi-Behmel syndrome (SGBS) patient at 2 uM measured for 12 days by qRT-PCR analysis; format: functional, cell-based; procedure, shortened: as §2
[22] = test system: SGBS; assay: Upregulation of ACSL1 gene expression in human preadipocyte derived from Simpson-Golabi-Behmel syndrome (SGBS) patient at 2 uM measured for 12 days by qRT-PCR analysis; format: functional, cell-based; procedure, shortened: as §2
[23] = test system: SGBS; assay: Upregulation of CD36 gene expression in human preadipocyte derived from Simpson-Golabi-Behmel syndrome (SGBS) patient at 2 uM measured for 12 days by qRT-PCR analysis; format: functional, cell-based; procedure, shortened: as §2
[24] = test system: SGBS; assay: Upregulation of FABP4 gene expression in human preadipocyte derived from Simpson-Golabi-Behmel syndrome (SGBS) patient at 2 uM measured for 12 days by qRT-PCR analysis; format: functional, cell-based; procedure, shortened: as §2
[25] = test system: SGBS; assay: Upregulation of PLIN1 gene expression in human preadipocyte derived from Simpson-Golabi-Behmel syndrome (SGBS) patient at 2 uM measured for 12 days by qRT-PCR analysis; format: functional, cell-based; procedure, shortened: as §2
[26] = test system: SGBS; assay: Upregulation of ADIPOQ gene expression in human preadipocyte derived from Simpson-Golabi-Behmel syndrome (SGBS) patient at 2 uM measured for 12 days by qRT-PCR analysis; format: functional, cell-based; procedure, shortened: as §2
[27] = test system: SGBS; assay: Upregulation of ANGPTL4 gene expression in human preadipocyte derived from Simpson-Golabi-Behmel syndrome (SGBS) patient at 2 uM measured for 12 days by qRT-PCR analysis; format: functional, cell-based; procedure, shortened: as §2
[28] = target: T1, Peroxisome proliferator-activated receptor alpha (Mus musculus); assay: Agonist activity at PPARalpha in C57BL/6N mouse primary hepatocytes assessed as activation of Srebf1 mRNA expression at 1 uM measured after 18 hrs by qRT-PCR analysis; format: cell-based; procedure, shortened: as §1

- Activity [1]: Active
- Activity [2]: inactive
- Activity [3]: Active
- Activity [4]: inactive
- Activity [5]: inactive
- Activity [6]: Active
- Activity [7]: Active
Compound: Cc1cccc(Nc2cc(Cl)nc(SCC(=O)O)n2)c1C
- Activity [8]: Active
- Activity [9]: Active
- Activity [10]: Active
- Activity [11]: Active
- Activity [12]: Active
- Activity [13]: Active
- Activity [14]: Active
- Activity [15]: Active
- Activity [16]: Active

- Activity [17]: inactive
- Activity [19]: Active
- Activity [28]: inactive
Compound: CN(CCOc1ccc(CC2SC(=O)NC2=O)cc1)c1ccccn1 (stereo not drawn)
- Activity [18]: Active
- Activity [20]: Active
- Activity [21]: Active
- Activity [22]: Active
- Activity [23]: Active
- Activity [24]: Active
- Activity [25]: Active
- Activity [26]: Active
- Activity [27]: Active
